Data: ChEMBL document CHEMBL1287671, “Design, synthesis and SAR of a novel series of benzimidazoles as potent NPY Y5 antagonists” (Bioorg Med Chem Lett, 2010)

Columns and labels:
[1] = tested on: Liver microsomes; assay: Intrinsic clearance in human liver microsomes; assay type: ADME, Microsome
Method in brief: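 Intrinsic clearance measured in human liver microsomes; expressed as ml/min/g liver.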

[2] = Ratio of drug level in brain to blood in rat at 0.5 mg/kg, iv after 1 hr; assay type: ADME, organism-based; parameters: dose 0.5 mg/kg, route intravenous
Method in brief: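 Male rats given 0.5 mg/kg iv; brain and blood levels sampled 1 h after dosing and expressed as brain/blood partition.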

Row | Structure (SMILES) | CL [1] [mL/min/g] | Kp at 1 h [2]
1 | O=C1O[C@]2(CC[C@H](c3nc4ccc(OC(F)(F)F)cc4[nH]3)CC2)CN1c1ccccc1Cl | 0.5 | 
2 | O=C1O[C@]2(CC[C@H](c3nc4cc(OC(F)(F)F)ccc4[nH]3)CC2)CN1c1ccccn1 | 0.5 | 0.5
3 | O=C1O[C@]2(CC[C@H](c3nc4ccc(OC(F)(F)F)cc4[nH]3)CC2)CN1c1ccccc1 | 0.5 | 0.6
4 | Cc1cccc(N2C[C@]3(CC[C@@H](c4nc5ccc(OC(F)(F)F)cc5[nH]4)CC3)OC2=O)n1 | 0.6 | 
5 | O=C1O[C@]2(CC[C@H](c3nc4ccc(OC(F)(F)F)cc4[nH]3)CC2)CN1c1cccc(F)n1 | 0.5 | 
6 | N#Cc1ccc2[nH]c([C@H]3CC[C@]4(CC3)CN(c3ccc(F)cc3)C(=O)O4)nc2c1 | 0.5 | 
7 | Cc1ccccc1N1C[C@]2(CC[C@@H](c3nc4ccc(OC(F)(F)F)cc4[nH]3)CC2)OC1=O | 0.5 | 
8 | N#Cc1ccc2nc([C@H]3CC[C@]4(CC3)CN(c3ccccn3)C(=O)O4)[nH]c2c1 | 15 | 
9 | Cc1ncccc1N1C[C@]2(CC[C@@H](c3nc4ccc(OC(F)(F)F)cc4[nH]3)CC2)OC1=O | 0.6 | 
10 | O=C1O[C@]2(CC[C@H](c3nc4cc(OC(F)(F)F)ccc4[nH]3)CC2)CN1c1ccc(F)cc1 | 0.5 | 
11 | O=C1O[C@]2(CC[C@H](c3nc4cc(OC(F)(F)F)ccc4[nH]3)CC2)CN1c1ccccc1F | 0.5 | 0.8
12 | O=C1O[C@]2(CC[C@H](c3nc4cc(C(F)(F)F)ccc4[nH]3)CC2)CN1c1ccccn1 | 0.5 | 
13 | O=C1O[C@]2(CC[C@H](c3nc4cc(OC(F)(F)F)ccc4[nH]3)CC2)CN1c1cccnc1 | 0.5 | 

Second part, the compound after the results:

Row | CL [1] [mL/min/g] | Kp at 1 h [2] | Structure (SMILES)
14 | 0.5 | 0.3 | O=C1OC2(CCN(c3nc4cc(OC(F)(F)F)ccc4[nH]3)CC2)CN1c1ccccc1
15 | 0.5 | < 0.03 | N#Cc1ccc2nc([C@H]3CC[C@]4(CC3)CN(c3ccccc3)C(=O)O4)[nH]c2c1
16 | 0.5 | 0.2 | O=C1OC2(CCN(c3nc4cc(C(F)(F)F)ccc4[nH]3)CC2)CN1c1ccccc1
17 | 2.5 |  | O=C1OC2(CCN(c3nc4cc(Br)ccc4[nH]3)CC2)CN1c1ccccc1
18 | 7 |  | O=C1OC2(CCN(c3nc4cc(-c5ccc(F)cc5)ccc4[nH]3)CC2)CN1c1ccccc1
19 | 9.8 |  | O=C1OC2(CCN(c3nc4ccccc4[nH]3)CC2)CN1c1ccccc1
20 | 0.5 | 0.3 | O=C1O[C@]2(CC[C@H](c3nc4cc(C(F)(F)F)ccc4[nH]3)CC2)CN1c1ccccc1
21 | 0.6 | < 0.1 | O=C(Nc1nc(-c2ccccn2)cs1)N1CCC2(CC1)CN(c1ccccc1)C(=O)O2
22 | 7 |  | O=C1OC2(CCN(c3nc4cc(F)ccc4[nH]3)CC2)CN1c1ccccc1
